Measurements reported in ChEMBL document CHEMBL3351742, “Novel quinazoline-urea analogues as modulators for Aβ-induced mitochondrial dysfunction: design, synthesis, and molecular docking study” (Eur J Med Chem, 2014).

Assays:
[1] = tested on: HT-22; assay: Inhibition of beta-amyloid peptide-induced mitochondrial permeability transition pore opening in mouse HT22 cells assessed as increase in green/red fluorescence ratio at 5 uM pre-incubated for 10 mins before Abeta peptide addition by JC-1 assay; assay type: cell-based; parameters: scale not given: the % may be the effect or the level left
Method in brief: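 HT-22 mouse hippocampal cells (DMEM, 10% FBS, 37 °C, 5% CO2), 30,000/well seeded a day ahead; loaded with 7.5 μM JC-1 (final) in phenol red-free Opti-MEM for 1 h 15 min at 37 °C, PBS-washed. Compound 5 μM for 10 min, then Aβ1–42 5 μM. Fluorescence read hourly for 3 h, red ex/em 530/580, green 485/530; green/red ratio change relative to Aβ alone (100%).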

[2] = Toxicity against mouse HT22 cells assessed as cell viability at 5 uM after 24 hrs by MTT assay; assay type: cell-based, HT-22; conditions: read-out: Activity
Method in brief: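 HT-22 cells, 5000/well, given compound at 5 μM without Aβ, 24 h at 37 °C. MTT added for 2 h at 37 °C, formazan dissolved in 10% Triton X-100/isopropanol with 0.1 M HCl for 1 h at room temperature; absorbance at 570 nm, vehicle-control values subtracted to derive viability.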

O=C(Nc1ccc(C(F)(F)F)cc1)Nc1cc2ncncc2cc1OCc1ccc(F)cc1
Activity [1]: 81%

Cc1ccc(NC(=O)Nc2cc3ncncc3cc2OCc2ccccc2F)cc1
Activity [1]: 26.7%
viability at 24 h, 5 µM [2]: 131%

O=C(Nc1cccc(F)c1)Nc1cc2ncncc2cc1OCc1ccc(Cl)cc1
Activity [1]: 29%
viability at 24 h, 5 µM [2]: 100%

O=C(Nc1cccc(Cl)c1)Nc1cc2ncncc2cc1OCc1ccc(Cl)cc1
Activity [1]: 64%

Cc1ccc(NC(=O)Nc2cc3ncncc3cc2OCc2ccccc2Cl)cc1
Activity [1]: 54.7%

O=C(Nc1ccc(Cl)c(Cl)c1)Nc1cc2ncncc2cc1OCc1ccccc1
Activity [1]: 73%

O=C(Nc1cccc(F)c1)Nc1cc2ncncc2cc1OCc1cccc(F)c1
Activity [1]: 27%
viability at 24 h, 5 µM [2]: 104%

O=C(Nc1ccccc1F)Nc1cc2ncncc2cc1OCc1ccc(Cl)cc1
Activity [1]: 24%
viability at 24 h, 5 µM [2]: 102%

O=C(Nc1ccc(Cl)c(Cl)c1)Nc1cc2ncncc2cc1OCc1ccc(Cl)cc1
Activity [1]: 91%

O=C(Nc1cccc(Cl)c1)Nc1cc2ncncc2cc1OCc1ccccc1F
Activity [1]: 51.4%

O=C(Nc1cccc(F)c1)Nc1cc2ncncc2cc1OCc1ccccc1
Activity [1]: 38%
viability at 24 h, 5 µM [2]: 100%

Cc1ccc(NC(=O)Nc2cc3ncncc3cc2OCc2ccc(F)cc2)cc1
Activity [1]: 99.2%

O=C(Nc1cccc(F)c1)Nc1cc2ncncc2cc1OCc1ccccc1F
Activity [1]: 56.9%

O=C(Nc1cc2ncncc2cc1OCc1ccccc1F)Nc1cccc2ccccc12
Activity [1]: 39.4%
viability at 24 h, 5 µM [2]: 83%

O=C(Nc1ccccc1F)Nc1cc2ncncc2cc1OCc1ccc(F)cc1
Activity [1]: 80.3%

O=C(Nc1cccc(Cl)c1)Nc1cc2ncncc2cc1OCc1ccc(F)cc1
Activity [1]: 67.9%

O=C(Nc1cccc(F)c1)Nc1cc2ncncc2cc1OCc1ccc(F)cc1
Activity [1]: 61.5%

O=C(Nc1cc2ncncc2cc1OCc1ccccc1)Nc1cccc2ccccc12
Activity [1]: 76%

Cc1ccc(NC(=O)Nc2cc3ncncc3cc2OCc2cccc(F)c2)cc1
Activity [1]: 81%

O=C(Nc1ccc(C(F)(F)F)cc1)Nc1cc2ncncc2cc1OCc1ccc(Cl)cc1
Activity [1]: 48%

O=C(Nc1ccc(Cl)c(Cl)c1)Nc1cc2ncncc2cc1OCc1ccc(F)cc1
Activity [1]: 155%

O=C(Nc1ccccc1F)Nc1cc2ncncc2cc1OCc1ccccc1Cl
Activity [1]: 31%
viability at 24 h, 5 µM [2]: 101%

O=C(Nc1ccc(C(F)(F)F)cc1)Nc1cc2ncncc2cc1OCc1ccccc1F
Activity [1]: 68.6%

Cc1ccc(NC(=O)Nc2cc3ncncc3cc2OCc2ccc(Cl)cc2)cc1
Activity [1]: 63%

Cc1ccc(NC(=O)Nc2cc3ncncc3cc2OCc2ccccc2)cc1
Activity [1]: 154%
